# Screening results (PubChem BioAssay)
# Lung fibro prol: antiproliferative effect on LL 47 fibroblasts – human, LL 47 cells, CellTiter-Glo luminescence, primary screen; LL 47 human lung fibroblast viability, ATP luminescence; active compounds read low; viability, % at 10 µM; hit rate 1.1% among 85,000; AID 719, 2007;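 active = viability at or below 50% in the single dose screen; inactive = viability above 50%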;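 also: compound exposure lasted 72 h before the ATP readout; 100% = median luminescence of untreated cell-only wells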
#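 Material: human lung fibroblast line LL 47, low passage; Evaluation: viability percentage against median untreated-cell control; Buffer or medium: 15% FBS in IMEM; Incubation: 72 h compound exposure at 37 °C after overnight plating; Dosing: 0.1% DMSO in all compound wells; Measured by: CellTiter-Glo luminescence.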
# PTEN del growth: growth suppression of PTEN-null HCT116, primary screen, cell-based, CellTiter-Glo. viability, % at 10 µM. HCT116 PTEN-null viability, 60 h; active compounds read low. hit rate 1.2% among 140,000;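 active = viability at or below a set limit, 4 SD under the median of all tested compounds, cut at about 3.7% in these data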;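 also: PTEN knockout HCT116 line with beta catenin targeted HCT116 as companion control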
# H69AR growth 86K: proliferation blockers of H69AR lung cancer cells, primary screen, cell-based, human, 86K library. viability, % at 10 µM. hit rate 6% among 85,000. H69AR lung tumor viability, ATP luminescence, 72 h; active compounds read low;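 active = viability at or below 40%; inactive = viability above 40%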;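 also: multidrug resistant small cell line overexpressing MRP-1 efflux transporter; 100% = mean luminescence of untreated control wells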
# Cav32 inh: Cav3.2 calcium influx blockers – cell-based, Fluo-4 calcium fluorescence, FDSS, MLSMR library, primary screen; Voltage-dependent T-type calcium channel subunit alpha-1H (Homo sapiens), O95180; Cav3.2-expressing cells; active compounds read low; B-score at 10 µM; hit rate 4% among 100,000; AID 449739, 2010;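 active = single-dose well whose peak fluorescence ratio is a statistical outlier from its plate by either plate-standardised score or position-corrected B-score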
# bCat KO growth: primary screen for growth suppressors in beta-catenin knockout HCT116 cells (colon tumor, human) | HCT116 beta-catenin knockout viability, CellTiter-Glo, 60 h; active compounds read low | viability, % at 10 µM | AID 818, 2007 | hit rate 1.5% among 140,000;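 active = viability at or under a set limit, the compound median less 4 SD, cut at about 6% in these data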;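 also: 0% = Hyamine 1622 control at 20 µM and 100% = untreated cell control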
# HUVEC prolif 384: inhibitors of HUVEC proliferation, primary screen, cell-based, 384-well. CellTiter-Glo luminescence, 72 h; active compounds read low. viability, % at 10 µM (by protocol). hit rate 1.1% among 86,000;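 active = viability at or below 30%; inactive = viability above 30%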;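 also: 100% = median luminescence of DMSO-only cell control wells on each plate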
# The depositor's hits bear a star; . = no result given. A selection: hits, their analogues and other compounds. The true share with any hit is near 7.1%.
SMILES,Lung fibro prol,PTEN del growth,H69AR growth 86K,Cav32 inh,bCat KO growth,HUVEC prolif 384
CC1CCN(c2nc(/C=C/c3ccccc3)nc3ccccc23)CC1,.,84,.,.,76,.
COC(C(=O)Nc1ccc(S(=O)(=O)Nc2cccc3ccccc23)cc1)c1ccccc1 (stereo not drawn),.,96,.,.,94,.
COc1ccc(CSCC(=O)N/N=C/c2ccccc2OCc2ccccc2)cc1,.,99,.,-5.8*,97,.
CCN(CC)S(=O)(=O)c1ccc2nnn(OCC(=O)Nc3cccc(C#N)c3)c2c1,99,82,5.3*,-1.6,84,95
CCCCCCNC(=O)C(C#N)c1nc2ccccc2nc1N1CCCC1 (stereo not drawn),96,88,96,-7.1*,94,96
Cc1cc(C)n(C(=O)CNc2ccc(C)c(C)c2)n1,105,1.4*,104,0.26,0.9*,103
Cc1nc(-c2ccccc2)cc(N2CCCC2)n1,.,99,.,-1.5,101,.
Cc1cccc(NC(=O)C(c2cccc([N+](=O)[O-])c2)N2CCCCC2)c1 (stereo not drawn),.,71,.,-8*,50,.
CCC1Oc2ccc(C)cc2N(CC(=O)NCC2COc3ccccc3O2)C1=O (stereo not drawn),98,95,74,-5.2*,86,99
CC(C)CCN1CC(C(=O)NCc2ccccc2)CC1=O (stereo not drawn),86,105,96,-5.3*,108,87
CN1CCN(c2cc3c(c4c2[nH]c2ccccc24)C(=O)CC(C)(C)C3)CC1,19*,1.8*,0.9*,.,1.4*,3.3*
CC(=O)Nc1ccc(S(=O)(=O)Nc2nc3ccccc3nc2Nc2ccc3ccccc3c2)cc1,.,73,.,.,78,.
O=C(O)c1cnc(-c2ccccc2)nc1Sc1ccccc1Cl,.,97,.,-6.4*,97,.
CCOc1ccc(C(=O)N/N=C/c2cc(Cl)ccc2[N+](=O)[O-])cc1,.,62,.,.,61,.
COc1ccc(/C=N/NC(=O)c2ccoc2C)cc1OC,.,99,.,.,94,.
CCOC(=O)N1CCC(=NNC(=O)c2ccc(O)cc2)CC1,.,94,.,.,99,.
O=C(Nc1nnc(C2CC2)s1)c1cccc(S(=O)(=O)N2CC(c3ccccc3)CC2=O)c1 (stereo not drawn),102,102,92,-0.7,92,102
O=C(COC(=O)CCCSc1nc2ccccc2[nH]1)NC(=O)NC1CCCC1,89,92,97,-0.47,87,97
Cc1ccc(N2C(=O)[C@@H]3[C@H](C2=O)[C@H]2C=CC=NN2[C@@H]3C(=O)Nc2ccc(Cl)cc2)cc1,89,82,100,-0.94,87,102
Cc1c(CCOC(=O)C2C3CC4CC(C3)CC2C4)sc[n+]1CC(=O)c1ccc(Br)cc1 (stereo not drawn),73,24,0.9*,1,12,2.6*
Cc1cccc(N2CCN(C(=O)/C=C/c3cccs3)CC2)c1C,.,82,.,.,82,.
Cc1ccc2nc(/C(C#N)=C\c3ccc(Oc4ccc([N+](=O)[O-])cn4)cc3)[nH]c2c1,.,24,.,.,49,.
CCCc1ccc(Oc2c(-c3ccc(O)c(C)c3O)n[nH]c2C)cc1,96,84,21*,-1.7,87,24*
CC1(C)CC(=O)C2=C(C1)N(c1ccccc1)C(N)=C(C#N)C2c1cccnc1 (stereo not drawn),86,85,35*,.,93,93
O=C(Cc1ccc(Nc2nc3ccc(Br)cc3[nH]2)cc1)NCCc1cccs1,.,27,.,-3.2*,29,.
O=C(N/C(=C\c1cccnc1)C(=O)N1CCOCC1)c1cccc(Br)c1,.,94,.,0.18,97,.
Cc1ccccc1OCc1nc(-c2ccc(NC(=O)c3ccc4c(c3)OCO4)cc2)no1,30*,46,16*,.,61,31
CCC(C)NS(=O)(=O)c1ccc(OC)c(Cl)c1Cl (stereo not drawn),.,100,.,-2.9,100,.
COc1ccc(OC)c(NS(=O)(=O)c2ccc(N3CCCC3=O)cc2)c1,.,19,.,.,22,.
